According to ChEMBL document CHEMBL4825662 (J Med Chem, 2021):
In brackets after ≈: the same amount, converted by molar mass.

Experiments:
Human orthopneumovirus [1] = test: Antiviral activity against Respiratory syncytial virus A2 by Plaque reduction assay; type: functional, organism-based
Method in brief: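 Vero cells were infected with RSV A2 for 48 h with compound at 0.01 nM to 100 μM. Plaques were detected by immunostaining. Values are the average of at least two testing occasions.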

[2] = Volume of distribution at steady state in CD1 mouse at 1 mg/kg, iv measured after 0.083 to 24 hrs by UHPLC-TOF method; type: ADME, organism-based; settings: in vivo, time 0.083-24 hrs, read-out: Vdss
Method in brief: (§1)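 Male CD-1 mice, acclimatized and individually housed, dosed IV and PO as amorphous-solid suspension. Terminal cardiac-puncture blood into heparinized tubes on wet ice, centrifuged at 4 °C within 15 min; plasma snap-frozen at −20 °C. IV arm sampled 2 min–24 h, oral arm 5 min–24 h. Plasma analysed by UHPLC-quadrupole-TOF MS.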

[3] = Intrinsic clearance in Beagle dog liver microsomes preincubated followed by NADPH addition and measured up to 45 mins by LC-MS/MS analysis; type: ADME, Canis lupus familiaris, Microsome
Fusion glycoprotein F0 = Fusion glycoprotein F0 (Human respiratory syncytial virus A (strain A2), UniProt P03420); test: Inhibition of Respiratory syncytial virus fusion protein
Sequence of Fusion glycoprotein F0 (P03420 26-109 limits assumed): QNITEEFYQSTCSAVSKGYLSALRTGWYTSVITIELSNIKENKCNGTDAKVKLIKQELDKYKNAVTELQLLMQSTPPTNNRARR
Sequence of Fusion glycoprotein F0 (P03420 137-574 limits assumed): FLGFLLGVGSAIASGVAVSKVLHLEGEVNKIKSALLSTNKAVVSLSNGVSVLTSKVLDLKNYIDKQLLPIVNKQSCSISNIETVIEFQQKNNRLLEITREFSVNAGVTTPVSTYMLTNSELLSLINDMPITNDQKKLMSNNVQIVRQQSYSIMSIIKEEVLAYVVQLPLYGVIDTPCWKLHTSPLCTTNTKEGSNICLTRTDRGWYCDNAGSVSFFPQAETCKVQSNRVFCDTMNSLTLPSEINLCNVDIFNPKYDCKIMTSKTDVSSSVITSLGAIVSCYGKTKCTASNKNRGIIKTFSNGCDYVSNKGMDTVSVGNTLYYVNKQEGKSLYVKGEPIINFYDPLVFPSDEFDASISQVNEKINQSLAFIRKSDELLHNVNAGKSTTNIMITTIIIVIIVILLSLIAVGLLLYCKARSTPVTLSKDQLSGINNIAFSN
Method in brief: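 293T cells cotransfected with codon-optimized RSV A2 F plasmid and a GAL4-responsive luciferase reporter, mixed after 24 h with a second 293T population expressing GAL4-NF-κB transactivator. Threefold serial compound dilutions present during mixing; F-mediated fusion read as luciferase after 24 h. IC₅₀ averaged over at least two testing occasions.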

[4] = Apparent permeability across basolateral side to apical side in MDCK-MDR1 cells at 10 uM measured at 60 mins by LC-MS/MS analysis; type: ADME, cell-based, Canis lupus familiaris; settings: dog
[5] = Intrinsic clearance in Sprague-Dawley rat liver microsomes preincubated followed by NADPH addition and measured up to 45 mins by LC-MS/MS analysis; type: ADME, Microsome
[6] = Cmax in CD1 mouse at 10 mg/kg, po measured after 0.083 to 24 hrs by UHPLC-TOF method; type: ADME, organism-based; design: route oral, time 0.083-24 hrs, dose 10 mg/kg; settings: in vivo
[7] = Intrinsic clearance in human liver microsomes preincubated followed by NADPH addition and measured up to 45 mins by LC-MS/MS analysis; type: ADME, Microsome
[8] = Tmax in CD1 mouse at 10 mg/kg, po measured after 0.083 to 24 hrs by UHPLC-TOF method; type: ADME, organism-based; settings: in vivo, time 0.083-24 hrs; method in brief: as §1
[9] = Oral bioavailability in CD1 mouse at 10 mg/kg measured after 0.03 to 24 hrs by UHPLC-TOF method; type: ADME, organism-based; settings: in vivo, time 0.03-24 hrs; method in brief: as §1
[10] = Clearance in CD1 mouse at 1 mg/kg, iv measured after 0.083 to 24 hrs by UHPLC-TOF method; type: ADME, organism-based; settings: in vivo, time 0.083-24 hrs
[11] = Half life in CD1 mouse at 10 mg/kg, po measured after 0.083 to 24 hrs by UHPLC-TOF method; type: ADME, organism-based; settings: in vivo, time 0.083-24 hrs
[12] = Apparent permeability of compound in wild type MDCK at 10 uM incubated for 1 hr by LC-MS/MS assay; type: ADME, Canis lupus familiaris; settings: dog
[13] = Cytotoxicity against African green monkey Vero cells by MTT assay; type: cell-based; settings: chlorocebus sabaeus
Method in brief: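 Viability was assessed by MTT after culture with compound at 0.01 nM to 100 μM, run in parallel with plaque reduction assays. Values are the average of at least two testing occasions.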

[14] = Protein binding in human plasma assessed as unbound fraction at 5 uM by LC-MS/MS analysis based equilibrium dialysis method; type: ADME, cell-free
[15] = Protein binding in rat plasma assessed as unbound fraction at 5 uM by LC-MS/MS analysis based equilibrium dialysis method; type: ADME, cell-free
[16] = Protein binding in dog plasma assessed as unbound fraction at 5 uM by LC-MS/MS analysis based equilibrium dialysis method; type: ADME, cell-free, Canis lupus familiaris
Human orthopneumovirus [17] = test: Antiviral activity against Respiratory syncytial virus A2 infected in African green monkey Vero cells by Plaque reduction assay; type: functional, organism-based
[18] = Oral bioavailability in Sprague-Dawley rat at 10 mg/kg administered via gavage measured after 0.02 to 24 hrs by tandem liquid chromatography/mass spectrometry; type: ADME, organism-based; settings: in vivo, time 0.02-24 hrs
Method in brief: (§2)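 Male Sprague–Dawley rats (200–250 g), 3 per route. IV bolus at 1 mg/kg, 1 mg/mL in 40:60 dimethylacetamide/saline; oral gavage at 5 or 10 mg/kg, 5 mg/mL in 1% methyl cellulose, 0.1% Tween 80 in water. Serial blood at 0.02–24 h (ten points) into heparin, spun at 4 °C, plasma frozen; acetonitrile protein precipitation, ESI LC-MS/MS with matrix curve and internal standards.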

[19] = Clearance in Sprague-Dawley rat at 1 mg/kg, iv administered […] measured after 0.02 to 24 hrs by tandem liquid chromatography/mass spectrometry; type: ADME, organism-based; settings: in vivo, time 0.02-24 hrs
[20] = Thermodynamic solubility in PBS at 1 to 100 uM at pH 7.4 by HPLC-UV method; type: physicochemical; settings: dose 1-100 µM, read-out: Therm_solubility
[21] = Apparent permeability across apical to basolateral side in MDCK-MDR1 cells at 10 uM measured at 60 mins by LC-MS/MS analysis; type: ADME, cell-based, Canis lupus familiaris; settings: dog, mdck-mdr1, 1 h, 10 µM
[22] = Volume of distribution at steady state in Sprague-Dawley rat at 1 mg/kg, iv administered […] measured after 0.02 to 24 hrs by tandem liquid chromatography/mass spectrometry; type: ADME, organism-based; settings: in vivo, time 0.02-24 hrs, read-out: Vdss; method in brief: as §2
[23] = Cmax in Sprague-Dawley rat at 5 mg/kg, po administered via gavage measured after 0.02 to 24 hrs by tandem liquid chromatography/mass spectrometry; type: ADME, organism-based; design: route oral, dose 5 mg/kg, time upper 24 hrs, time lower 0.02 hrs; settings: in vivo
Method in brief: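 Male Sprague–Dawley rats weighing 200–250 g, 3 per route, were used. The i.v. bolus was 1 mg/kg at 1 mg/mL in 40:60 dimethylacetamide/saline. Oral gavage doses were 5 or 10 mg/kg at 5 mg/mL in 1% methyl cellulose with 0.1% Tween 80. Heparinized blood was taken at 0.02–24 h (ten time points). Plasma was analyzed by LC-MS/MS after acetonitrile precipitation.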

[24] = Intrinsic clearance in rat hepatocytes assessed per million cells at 3 uM measured up to 60 mins by LC-MS/MS analysis; type: ADME, cell-based, Hepatocyte; settings: read-out: CLH
[25] = Efflux ratio of apparent permeability in MDCK-MDR1 cells at 10 uM measured at 60 mins by LC-MS/MS analysis; type: ADME, cell-based, Canis lupus familiaris; settings: dog, mdck-mdr1, 1 h, 10 µM
[26] = Half life in Sprague-Dawley rat liver microsomes preincubated followed by NADPH addition and measured up to 45 mins by LC-MS/MS analysis; type: ADME, Microsome
[27] = Half life in human liver microsomes preincubated followed by NADPH addition and measured up to 45 mins by LC-MS/MS analysis; type: ADME, Microsome
[28] = Half life in Beagle dog liver microsomes preincubated followed by NADPH addition and measured up to 45 mins by LC-MS/MS analysis
[29] = Kinetic solubility of compound in PBS at 200 uM at pH 7.4 by LC-MS/LC-UV analysis; type: physicochemical; settings: read-out: Kinetic_solubility
Method in brief: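 Compound added from DMSO into PBS pH 7.4; precipitation measured across a range of concentrations.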

[30] = Drug metabolism in human liver microsomes assessed as metabolite M1 formation at 10 uM incubated for 60 mins by HPLC method; type: ADME, Microsome; settings: 1 h
Method in brief: (§3)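 Compound at 10 μM was incubated with rat or human liver microsomes. Sites of metabolism were proposed from mass spectral fragmentation patterns.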

[31] = Drug metabolism in rat liver microsomes assessed as metabolite M1 formation at 10 uM incubated for 60 mins by HPLC method; type: ADME, Microsome; settings: 1 h; method in brief: as §3
[32] = Cmax in CD1 mouse at 5 mg/kg, po measured after 0.03 to 24 hrs by UHPLC-TOF method; type: ADME, organism-based; design: route oral, time upper 24 hrs, time lower 0.03 hrs, dose 5 mg/kg; settings: in vivo
[33] = Oral bioavailability in CD1 mouse at 5 mg/kg measured after 0.03 to 24 hrs by UHPLC-TOF method; type: ADME, organism-based; settings: in vivo, time 0.03-24 hrs; method in brief: as §1

CC(C)CCn1c(CN2C(=O)C3(CC3)c3cccnc32)nc2cc(CN)ccc21
EC50 (Human orthopneumovirus [1]): 4.1 nM | Vd [2]: 4.5 L/kg | intrinsic clearance [3]: 71.3 µL/min | IC50 (Fusion glycoprotein F0): 0.9 nM | Papp B→A at 1 h, 10 µM [4]: 0.1 ×10⁻⁶ cm/s | Microsomal intrinsic clearance [5]: 328 µL/min | Cmax [6]: 200 ng/mL | intrinsic clearance (CLint) [7]: 177 µL/min | Tmax [8]: 2 h | bioavailability [9]: 18.1% | clearance [10]: 81.1 mL/min/kg | half-life [11]: 1 h

CC(C)CCn1c(CN2C(=O)C3(CC3)c3cc(F)ccc32)nc2cc(CN)ccc21
Papp at 1 h, 10 µM [12]: 7.3 ×10⁻⁶ cm/s | CC50 [13]: 7600 nM | intrinsic clearance [3]: < 29 µL/min | Microsomal intrinsic clearance [5]: < 29 µL/min | intrinsic clearance (CLint) [7]: 344 µL/min | fraction unbound at 5 µM [14]: 0.11 | fraction unbound at 5 µM [15]: 0.19 | fraction unbound at 5 µM [16]: 0.15 | EC50 (Human orthopneumovirus [17]): 4.2 nM

CC(C)CCn1c(CN2C(=O)C3(CC3)c3ccc(F)cc32)nc2cc(CN)ccc21
bioavailability [18]: 25% | CC50 [13]: 3000 nM | intrinsic clearance [3]: 6.23 µL/min | clearance [19]: 174 mL/min/kg | Microsomal intrinsic clearance [5]: 45 µL/min | solubility thermodynamic [20]: 176 µM (≈ 71.7 µg/mL) | Papp [21]: 0.75 10^-6 cm/s | intrinsic clearance (CLint) [7]: 50.7 µL/min | Vd [22]: 54.3 L/kg | fraction unbound at 5 µM [14]: 0.184 | Cmax [23]: 44.2 ng/mL | hepatocyte CLint at 3 µM [24]: 43.1 µL/min/1e6 cells | fraction unbound at 5 µM [15]: 0.333 | fraction unbound at 5 µM [16]: 0.151 | Ratio [25]: 88 | EC50 (Human orthopneumovirus [17]): 0.8 nM

CC(C)CCn1c(CN2C(=O)C3(CCCC3)c3ccncc32)nc2cc(CN)ccc21
Papp at 1 h, 10 µM [12]: 11 ×10⁻⁶ cm/s | CC50 [13]: 23100 nM | intrinsic clearance [3]: < 28 µL/min | Microsomal intrinsic clearance [5]: < 31 µL/min | intrinsic clearance (CLint) [7]: 488 µL/min | half-life [26]: > 1.48 h | half-life [27]: 6 min | fraction unbound at 5 µM [14]: 0.17 | half-life [28]: > 1.67 h | fraction unbound at 5 µM [15]: 0.24 | fraction unbound at 5 µM [16]: 0.14 | solubility kinetic at 200 µM [29]: 160 µM (≈ 66.8 µg/mL) | EC50 (Human orthopneumovirus [17]): 310 nM

CC(C)CCn1c(CN2C(=O)C3(CC3)c3ccccc32)nc2cc(CN)ccc21
bioavailability [18]: 4% | Papp at 1 h, 10 µM [12]: 12 ×10⁻⁶ cm/s | Vd [2]: 34 L/kg | Drug metabolism [30]: Metabolite_Detected | CC50 [13]: 15300 nM | intrinsic clearance [3]: < 28 µL/min | Drug metabolism [31]: Metabolite_Detected | Cmax [32]: 6 ng/mL | clearance [19]: 98 mL/min/kg | Microsomal intrinsic clearance [5]: < 19 µL/min | solubility thermodynamic [20]: 155 µM (≈ 60.2 µg/mL) | intrinsic clearance (CLint) [7]: 592 µL/min | half-life [26]: > 1.58 h | half-life [27]: 5 min | Vd [22]: 34 L/kg | fraction unbound at 5 µM [14]: 0.07 | clearance [10]: 98 mL/min/kg | half-life [28]: > 1.67 h | Cmax [23]: 6 ng/mL | bioavailability [33]: 4% | fraction unbound at 5 µM [15]: 0.1 | fraction unbound at 5 µM [16]: 0.1 | solubility kinetic at 200 µM [29]: 155 µM (≈ 60.2 µg/mL) | EC50 (Human orthopneumovirus [17]): 31 nM
